# In the library only some 3.1% were active in any assay of this set; here they are far more common.
# hERG protect: hERG rescue from dofetilide block, primary screen, cell-based, CHO-hERG, FluxOR thallium flux, dofetilide IC70; Voltage-gated inwardly rectifying potassium channel KCNH2 (Homo sapiens), Q12809; dofetilide IC70 present; activation (rescue from dofetilide block), less the hit threshold, % at 10 µM; 0.51% of 310,000 active; AID 1511, 2009;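 active = activation above the mean of controls blocked by dofetilide plus 5 SD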;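 also: thallium influx through hERG after potassium depolarization seen as dye fluorescence rise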
# KCNQ1 block: inhibitors of human KCNQ1 channel, primary screen, cell-based, thallium flux, high-throughput; CHO-K1 KCNQ1, FluxOR thallium flux fluorescence; hits give high values; B-score at 10 µM; 1.3% of 310,000 active; AID 2642, 2010;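 active = compounds whose thallium flux B-score, printed positive for inhibition, exceeds three library SD while starting fluorescence stays within three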;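 also: channel opened by potassium depolarization with thallium stimulus after 20 min compound exposure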
# KCNK3 inh: human KCNK3 channel inhibitors, primary screen, CHO cells, FluxOR thallium flux, B-score; 0.84% of 340,000 active; B-score at 10 µM; FluxOR fluorescence; hits give low values;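 active = B-score under library mean minus 4 SD, starting fluorescence ratio at most library mean plus 5 SD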;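 also: more negative B-score means stronger inhibition of thallium flux through KCNK3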
# KCNK9 inh: KCNK9 potassium channel inhibitors, primary screen, HEK293 cells, thallium flux; Potassium channel subfamily K member 9 (Homo sapiens), Q9NPC2; B-score at 10 µM; FluxOR thallium flux fluorescence; hits give low values; 1.2% of 310,000 active;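 active = ratio B-score over 3 SD below the library mean, with starting fluorescence within 5 SD of its mean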;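 also: negative B-score means less thallium flux so channel inhibition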
# Target sequence (Q9NPC2 whole entry, looked up): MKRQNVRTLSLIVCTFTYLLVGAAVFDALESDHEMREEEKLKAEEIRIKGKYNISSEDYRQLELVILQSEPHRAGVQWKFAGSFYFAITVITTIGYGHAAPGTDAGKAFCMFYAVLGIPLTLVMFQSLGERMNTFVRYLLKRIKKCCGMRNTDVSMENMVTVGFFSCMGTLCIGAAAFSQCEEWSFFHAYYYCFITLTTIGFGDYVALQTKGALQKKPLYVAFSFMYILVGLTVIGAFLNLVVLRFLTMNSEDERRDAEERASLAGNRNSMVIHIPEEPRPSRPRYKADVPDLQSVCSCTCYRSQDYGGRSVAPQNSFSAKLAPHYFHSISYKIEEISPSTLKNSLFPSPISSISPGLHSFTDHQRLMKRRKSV
# KCNQ1 pot: potentiators or activators of KCNQ1 channel, primary screen, cell-based, thallium flux, high-throughput | Potassium voltage-gated channel subfamily KQT member 1 (Homo sapiens), P51787 | CHO-K1 KCNQ1, thallium flux FluxOR fluorescence; hits give high values | B-score at 10 µM | 0.35% of 310,000 active | AID 2648, 2010;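 active = fluorescence ratio B-score, a plate-corrected score, at least three library SD, with initial intensity B-score within 5 SD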
#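 Material: CHO-K1 cells stably expressing KCNQ1. Medium: assay buffer for compound exposure, DMSO matched across wells. Reagent: K+/Tl+ depolarizing stimulus. Compound dosing: single-concentration screen. Times: 37 °C overnight plating, 90-min dark dye load, 20-min compound pretreatment. Technique: FluxOR Tl+ flux fluorescence.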
# KCNQ1 block val: KCNQ1 potassium channel inhibitors, confirmation, cell-based, Tl flux, duplicate; shares compounds with KCNQ1 block; KCNQ1 cell line, FluxOR thallium flux fluorescence; inhibition, % at 10 µM; 93% of 1,600 active;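 active = primary screen active, with duplicate mean exceeding buffer control mean plus 3 SD of buffer wells, cut at about 28% in these data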
# CHO Tl flux: thallium flux effects in parental CHO cells, counter-screen for KCNQ1 inhibitor project, cell-based, Tl flux | shares compounds with KCNQ1 block | parental CHO-K1, FluxOR thallium flux fluorescence ratio; hits give low values; zero means no signal rise above baseline | fluorescence ratio (Tl flux) at 10 µM | 21% of 1,600 active | AID 588366, 2011;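 active = mean of duplicate thallium-flux fluorescence ratios in parental host cells more than 5 SD below the buffer control mean, cut at about 0.38 in these data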;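 also: ratio is peak minus minimum fluorescence divided by baseline fluorescence; actives read low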
# KCNQ1 ephys val: KCNQ1 channel inhibitors, confirmation, orthogonal assay, cell-based, automated electrophysiology | shares compounds with KCNQ1 block | KCNQ1-CHO cells, automated patch clamp current | 20% of 490 active | AID 624120, 2012 | calls only at 10 µM;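 active = KCNQ1 current drop exceeding 3 SD of negative control wells, seen in both duplicate runs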;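 also: steady state current during a 2 s step from -80 to +40 mV; negative values mean current inhibition and positive values mean potentiation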
# KCNQ2 spec: KCNQ2 channel inhibition, selectivity assay for KCNQ1 inhibitor project, cell-based. 71% of 1,600 active. KCNQ2 cells, FluxOR thallium flux fluorescence. inhibition, % at 10 µM. AID 651746, 2012. shares compounds with KCNQ1 block;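 active = mean percent inhibition of the KCNQ2 thallium signal more than 5 SD above the buffer-only control wells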;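 also: KCNQ2 expressed in CHO cells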
# KCNQ1 KCNE1 spec: KCNQ1/KCNE1 channel inhibition, selectivity assay for KCNQ1 inhibitor project, CHO-K1 cells, thallium flux, FluxOR | shares compounds with KCNQ1 block | FluxOR thallium flux fluorescence | inhibition, % at 10 µM | 77% of 1,600 active | AID 652147, 2013;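 active = mean percent inhibition of duplicate wells above the buffer-only control mean plus 3 SD of those controls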
# Hits are given with their value; n = inactive; x = no result given; + = active, no number.
SMILES,hERG protect,KCNQ1 block,KCNK3 inh,KCNK9 inh,KCNQ1 pot,KCNQ1 block val,CHO Tl flux,KCNQ2 spec,KCNQ1 KCNE1 spec,others
O=C(CCC(=O)Nc1nnc(C2CCCCC2)s1)Nc1ccccc1,n,n,n,n,n,x,x,x,x,
COc1ccc(NC(=S)Nc2cccc(C(F)(F)F)c2)c(C)c1,n,8,n,n,n,99,n,100%,60%,KCNQ1 ephys val=n
Cc1ccc(-c2cc(-c3ccccc3)c(C#N)c(N)n2)o1,n,6,n,n,n,33.5,n,n,48.0%,
COc1ccc(-c2nc3cc(C)ccn3c2NCc2ccc3c(c2)OCO3)cc1,n,7,n,n,n,98,n,89%,136%,KCNQ1 ephys val=n
CCOC(=O)c1cnc(SC)nc1Oc1cccc(NS(=O)(=O)c2ccccc2)c1,n,7,n,n,n,56.5,n,93.0%,49.5%,
COc1ccc(CC(=O)N/N=C\c2cc(Br)c(O)c(Br)c2)cc1,n,n,n,n,n,x,x,x,x,
Cc1cc(C)c(S(=O)(=O)n2ccc3ccccc32)c(C)c1,n,9,n,n,n,106,0.38,116%,142%,
COc1ccc(C(c2nnnn2Cc2cccs2)N2CCN(c3ccccc3F)CC2)cc1OC (configuration not stated),n,n,n,n,n,x,x,x,x,
COc1cc(OC)cc(C(=O)NCC(=O)OC2CCCCC2=O)c1 (configuration not stated),x,x,n,x,x,x,x,x,x,
COc1ccc2[nH]c(C(=O)O)c(CCNC(=O)/C=C/c3ccc(O)c(OC)c3)c2c1,n,n,n,n,n,x,x,x,x,
COc1ccc(-c2nc(NC(=O)c3[nH]c(C)c(C(C)=O)c3C)sc2C)cc1,n,14,-9.9,n,n,97,0.28,110%,180%,
Cc1sc2c(c1C)CN(CCN1CCOCC1)CN2C(=O)c1ccccc1,n,6,n,n,n,n,n,n,37%,
Cc1ccc(S(=O)(=O)c2ccc(Oc3cccc(C)c3)cc2)cc1,n,8,n,n,n,112,n,108%,114%,KCNQ1 ephys val=n
Nc1cc(=O)[nH]c(SCC(=O)Nc2ccc(Oc3ccccc3)cc2)n1,n,n,n,n,n,x,x,x,x,
Cc1cc(C)c(OCCCNCc2ccccc2)c(Br)c1,n,n,n,n,n,x,x,x,x,
CC(OC(=O)c1ccccc1Br)C(=O)Nc1nc(-c2cccc([N+](=O)[O-])c2)cs1 (configuration not stated),n,n,n,n,n,x,x,x,x,
CCN(c1ccccc1)S(=O)(=O)c1ccc(C(=O)NCc2ccco2)cc1,x,x,n,x,x,x,x,x,x,
Cc1cccc(Nc2nc(NCc3ccco3)nc(N)c2[N+](=O)[O-])c1,n,n,n,n,n,x,x,x,x,
CCCCn1c(N)c(S(=O)(=O)c2ccc(C)cc2)c2nc3ccccc3nc21,n,14,n,n,n,88,0.38,71%,93%,
O=C(Nc1cccc(F)c1)c1ccc(-c2ccccc2Cl)o1,n,8,n,n,n,161,0.31,119%,+,
O=C(Nc1cccc(S(=O)(=O)N2CCCCC2)c1)Nc1ccc(Cl)cc1Cl,n,7,n,n,n,98,n,97%,70%,KCNQ1 ephys val=n
CCCc1cc(NCc2ccccn2)n2nc(C)c(-c3ccccc3)c2n1,n,8,n,n,n,56,n,108%,84%,
O=C(OCCOc1cccc(Cl)c1)c1ccc(F)c(S(=O)(=O)N2CCOCC2)c1,x,x,n,x,x,x,x,x,x,
CCOc1ccc2c(C)cc(=O)oc2c1OCC,n,n,n,n,n,x,x,x,x,
CCCSc1nsc(NC(=O)Nc2ccc(F)cc2F)n1,n,11,n,n,n,58.5,n,n,n,
SMILES,hERG protect,KCNQ1 block,KCNK3 inh,KCNK9 inh,KCNQ1 pot,KCNQ1 block val,CHO Tl flux,KCNQ2 spec,KCNQ1 KCNE1 spec,others
Cc1cc(-c2cccs2)c2c(N)c(C(=O)c3ccc4c(c3)OCO4)sc2n1,n,7,n,-6.6,n,193,0.2,n,n,
O=C(NC(NC1CCS(=O)(=O)C1)C(Cl)(Cl)Cl)c1ccc(Br)cc1 (configuration not stated),n,10,n,n,n,64,n,88%,36%,
Cn1ncc2c(N3CCN(c4ccc(Cl)c(Cl)c4)CC3)ncnc21,n,10,n,n,n,103,n,n,61%,KCNQ1 ephys val=n
COc1ccc(NC(=O)c2sc3ncnc(N4CCN(c5ccccn5)CC4)c3c2C)cc1Cl,n,8,n,n,n,80,n,97%,108%,
CC(NC(=O)Nc1nnc(C(F)(F)F)s1)(C(F)(F)F)C(F)(F)F,n,7,n,n,n,n,n,n,n,
O=C(Nc1ccc(Cl)c(S(=O)(=O)N2CCOCC2)c1)c1ccccn1,n,n,n,n,n,x,x,x,x,
CC1CC(=O)NC(=O)N1Cc1ccccc1 (configuration not stated),x,x,n,x,x,x,x,x,x,
CCOc1ccc(N(CC(=O)NC2CC3CCC2C3)S(=O)(=O)c2ccc(C)cc2)cc1 (configuration not stated),n,8,n,n,n,99.5,n,93.7%,100.5%,KCNQ1 ephys val=+
COc1cc(/C=C/c2nnc3c4ccccc4ncn23)cc(OC)c1OC,n,6,n,n,n,44,n,60%,34%,
CC(=O)c1cccc(NC(=O)Cn2cnc(S(=O)(=O)N3CCCC3)c2)c1,n,n,n,n,n,x,x,x,x,
O=C(c1cc(-c2ccccc2)nn1-c1ccccc1)N1CCN(S(=O)(=O)c2ccc(F)cc2)CC1,n,6,n,n,n,57,n,81%,37%,
CC(=O)Nc1ccc(NC(=O)c2c(C)nn(Cc3ccccc3Cl)c2C)cc1,n,n,n,n,n,x,x,x,x,
